# Test results as given in ChEMBL document CHEMBL1153000, “Berbamine derivatives: a novel class of compounds for anti-leukemia activity” (Eur J Med Chem, 2009).
# The source made the active and inactive calls. The calls are words filed in the database; no cut-off is given here.
# Columns and labels:
# K562 [1] = assay: Cytotoxicity against human imatinib-resistant K562 leukemia cells expressing p210Bcr/Abl and MDR1 at 48 hrs by MTT assay; format: functional, cell-based; conditions: K562, 48 h
# Procedure, shortened: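 Cells were cultured with 100 µg/ml streptomycin at 37 °C in a humidified 95% air/5% CO2 incubator. Viability was read by MTT after 48 h exposure and counts were taken by hemocytometer. IC50 is the mean of three independent determinations.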
# K562 [2] = assay: Inhibition of NF-kappaB translocation from cytoplasm to nucleus in human imatinib-resistant K562 leukemia cells expressing p210Bcr/Ab assessed as disappearance of NF-kappaB p65/relA subunit nuclear level at 0.5 ug/ml after 24 hrs by Western blot analysis
# K562 [3] = assay: Inhibition of NF-kappaB translocation from cytoplasm to nucleus in human imatinib-resistant K562 leukemia cells expressing p210Bcr/Ab assessed as disappearance of NF-kappaB p65/relA subunit nuclear level at 0.5 ug/ml after 24 hrs by Western blot analysis; format: functional, cell-based
# Procedure, shortened: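 Leukemia cells were exposed for 24 h (berbamine 8 µg/ml; derivatives 0.5 µg/ml). Nuclear levels of NF-κB p65/relA were analysed by immunoblot with lamin as the nuclear loading control, and total p65 was also assessed.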
# K562 [4] = assay: Cell cycle arrest in human imatinib-resistant K562 leukemia cells expressing p210Bcr/Ab assessed as accumulation at S phase at 2 ug/ml after 48 hrs by flow cytometry; format: functional
# Procedure, shortened: (§1)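 K562-R cells (MDR1-expressing) were treated with 1.0 or 2.0 µg/ml for 48 h, then harvested, PBS-washed, fixed in ice-cold 70% ethanol at 4 °C overnight, and stained with 50 µg/ml propidium iodide. Flow cytometry gave the percentage of cells in G0/G1, S and G2/M, with the sub-G1 fraction scored as apoptotic.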
# K562 [5] = assay: Cell cycle arrest in human imatinib-resistant K562 leukemia cells expressing p210Bcr/Ab assessed as accumulation at G0/G1 phase at 2 ug/ml after 48 hrs by flow cytometry; format: functional; procedure, shortened: as §1
# K562 [6] = assay: Induction of apoptosis in human imatinib-resistant K562 cells expressing p210Bcr/Abl at 1 ug/ml after 48 hrs by flow cytometry; format: functional; procedure, shortened: as §1
# K562 [7] = assay: Cell cycle arrest in human imatinib-resistant K562 leukemia cells expressing p210Bcr/Ab assessed as accumulation at G2/M phase at 1 ug/ml after 48 hrs by flow cytometry; format: functional; procedure, shortened: as §1
# K562 [8] = assay: Induction of apoptosis in human imatinib-resistant K562 leukemia cells expressing p210Bcr/Abl at 2 ug/ml after 48 hrs by flow cytometry; format: functional; procedure, shortened: as §1
# K562 [9] = assay: Cell cycle arrest in human imatinib-resistant K562 cells assessed as accumulation at G2/M phase at 2 ug/ml after 48 hrs by flow cytometry; format: functional; procedure, shortened: as §1
# K562 [10] = assay: Cell cycle arrest in human imatinib-resistant K562 leukemia cells expressing p210Bcr/Ab assessed as accumulation at G0/G1 phase at 1 ug/ml after 48 hrs by flow cytometry; format: functional; procedure, shortened: as §1
# K562 [11] = assay: Cell cycle arrest in human imatinib-resistant K562 leukemia cells expressing p210Bcr/Ab assessed as accumulation at S phase at 1 ug/ml after 48 hrs by flow cytometry; format: functional; procedure, shortened: as §1
SMILES,IC50 (K562 [1]),other results
C=C(C)C(=O)Oc1ccc2cc1Oc1ccc(cc1)C[C@H]1c3cc(c(OC)cc3CCN1C)Oc1c(OC)c(OC)cc3c1[C@@H](C2)N(C)CC3,3.81 µM,
COc1cc2c3cc1Oc1c(OC)c(OC)cc4c1[C@@H](Cc1ccc(OCc5ccc(Br)cc5)c(c1)Oc1ccc(cc1)C[C@@H]3N(C)CC2)N(C)CC4,0.71 µM,
CCOCCCCOc1ccc2cc1Oc1ccc(cc1)C[C@H]1c3cc(c(OC)cc3CCN1C)Oc1c(OC)c(OC)cc3c1[C@@H](C2)N(C)CC3,4.08 µM,
COc1cc2c3cc1Oc1c(OC)c(OC)cc4c1[C@@H](Cc1ccc(OC(=O)c5ccco5)c(c1)Oc1ccc(cc1)C[C@@H]3N(C)CC2)N(C)CC4,2.78 µM,
COc1cc2c3cc1Oc1c(OC)c(OC)cc4c1[C@@H](Cc1ccc(OC(=O)c5ccc(Br)cc5)c(c1)Oc1ccc(cc1)C[C@@H]3N(C)CC2)N(C)CC4,0.4 µM,
COc1ccc(C(=O)Oc2ccc3cc2Oc2ccc(cc2)C[C@H]2c4cc(c(OC)cc4CCN2C)Oc2c(OC)c(OC)cc4c2[C@@H](C3)N(C)CC4)cc1,0.55 µM,inhibition (K562 [2]): Active; inhibition (K562 [3]): Active
COc1cc2c3cc1Oc1c(OC)c(OC)cc4c1[C@@H](Cc1ccc(OS(C)(=O)=O)c(c1)Oc1ccc(cc1)C[C@@H]3N(C)CC2)N(C)CC4,4.74 µM,
COc1cc2c3cc1Oc1c(OC)c(OC)cc4c1[C@@H](Cc1ccc(OCc5ccc(Cl)nc5)c(c1)Oc1ccc(cc1)C[C@@H]3N(C)CC2)N(C)CC4,0.4 µM,
COc1cc2c3cc1Oc1c(OC)c(OC)cc4c1[C@@H](Cc1ccc(OC(C)=O)c(c1)Oc1ccc(cc1)C[C@@H]3N(C)CC2)N(C)CC4,6.6 µM,
COc1cc2c3cc1Oc1c(OC)c(OC)cc4c1[C@@H](Cc1ccc(OC(=O)Cc5ccccc5)c(c1)Oc1ccc(cc1)C[C@@H]3N(C)CC2)N(C)CC4,2.23 µM,
COc1cc2c3cc1Oc1c(OC)c(OC)cc4c1[C@@H](Cc1ccc(OC(=O)C(C)(C)C)c(c1)Oc1ccc(cc1)C[C@@H]3N(C)CC2)N(C)CC4,1.01 µM,
COc1cc2c3cc1Oc1c(OC)c(OC)cc4c1[C@@H](Cc1ccc(OCc5cc(OC)c(OC)c(OC)c5)c(c1)Oc1ccc(cc1)C[C@@H]3N(C)CC2)N(C)CC4,1.53 µM,
COc1cc2c3cc1Oc1c(OC)c(OC)cc4c1[C@@H](Cc1ccc(OC(=O)c5ccccc5Br)c(c1)Oc1ccc(cc1)C[C@@H]3N(C)CC2)N(C)CC4,0.78 µM,
COc1cc2c3cc1Oc1c(OC)c(OC)cc4c1[C@@H](Cc1ccc(OC(=O)c5cc6ccccc6[nH]5)c(c1)Oc1ccc(cc1)C[C@@H]3N(C)CC2)N(C)CC4,0.46 µM,
CCOc1ccc2cc1Oc1ccc(cc1)C[C@H]1c3cc(c(OC)cc3CCN1C)Oc1c(OC)c(OC)cc3c1[C@@H](C2)N(C)CC3,3.14 µM,
COc1cc2c3cc1Oc1c(OC)c(OC)cc4c1[C@@H](Cc1ccc(OCc5ccc([N+](=O)[O-])cc5)c(c1)Oc1ccc(cc1)C[C@@H]3N(C)CC2)N(C)CC4,0.36 µM,

SMILES,IC50 (K562 [1]),other results
COc1cc2c3cc1Oc1c(OC)c(OC)cc4c1[C@@H](Cc1ccc(OCCCBr)c(c1)Oc1ccc(cc1)C[C@@H]3N(C)CC2)N(C)CC4,1.66 µM,
COc1cc2c3cc1Oc1c(OC)c(OC)cc4c1[C@@H](Cc1ccc(OC(=O)c5cccc(CCl)c5)c(c1)Oc1ccc(cc1)C[C@@H]3N(C)CC2)N(C)CC4,0.5 µM,
COc1cc2c3cc1Oc1c(OC)c(OC)cc4c1[C@@H](Cc1ccc(OC(=O)c5ccccc5C)c(c1)Oc1ccc(cc1)C[C@@H]3N(C)CC2)N(C)CC4,0.69 µM,Activity (K562 [4]): 22.89%; inhibition (K562 [2]): Active; Activity (K562 [5]): 20.04%; Activity (K562 [6]): 31.71%; inhibition (K562 [3]): Active; Activity (K562 [7]): 7.3%; Activity (K562 [8]): 51.91%; Activity (K562 [9]): 6.01%; Activity (K562 [10]): 32.37%; Activity (K562 [11]): 29.28%
COc1cc2c3cc1Oc1c(OC)c(OC)cc4c1[C@@H](Cc1ccc(OC(=O)c5cc(OC)c(OC)c(OC)c5)c(c1)Oc1ccc(cc1)C[C@@H]3N(C)CC2)N(C)CC4,0.69 µM,inhibition (K562 [2]): Active; inhibition (K562 [3]): Active
COc1cc2c3cc1Oc1c(OC)c(OC)cc4c1[C@@H](Cc1ccc(OC(=O)Cc5cc(F)c(F)cc5F)c(c1)Oc1ccc(cc1)C[C@@H]3N(C)CC2)N(C)CC4,3.02 µM,
COc1cc2c3cc1Oc1c(OC)c(OC)cc4c1[C@@H](Cc1ccc(OCc5ccccc5)c(c1)Oc1ccc(cc1)C[C@@H]3N(C)CC2)N(C)CC4,0.8 µM,
COc1cc2c3cc1Oc1c(OC)c(OC)cc4c1[C@@H](Cc1ccc(OC(=O)c5ccc(Cl)cc5)c(c1)Oc1ccc(cc1)C[C@@H]3N(C)CC2)N(C)CC4,0.98 µM,inhibition (K562 [2]): Active; inhibition (K562 [3]): Active
COc1cc2c3cc1Oc1c(OC)c(OC)cc4c1[C@@H](Cc1ccc(OC(=O)c5cccc(F)c5)c(c1)Oc1ccc(cc1)C[C@@H]3N(C)CC2)N(C)CC4,1.97 µM,
COc1cc2c3cc1Oc1c(OC)c(OC)cc4c1[C@@H](Cc1ccc(OC(=O)c5ccccc5)c(c1)Oc1ccc(cc1)C[C@@H]3N(C)CC2)N(C)CC4,2.16 µM,
COc1cc2c3cc1Oc1c(OC)c(OC)cc4c1[C@@H](Cc1ccc(O)c(c1)Oc1ccc(cc1)C[C@@H]3N(C)CC2)N(C)CC4 [BERBAMINE],8.93 µM,inhibition (K562 [2]): Active; inhibition (K562 [3]): Active
COc1cc2c3cc1Oc1c(OC)c(OC)cc4c1[C@@H](Cc1ccc(OC(=O)c5ccc([N+](=O)[O-])cc5)c(c1)Oc1ccc(cc1)C[C@@H]3N(C)CC2)N(C)CC4 [E6 BERBAMINE],2.13 µM,
COc1cc2c3cc1Oc1c(OC)c(OC)cc4c1[C@@H](Cc1ccc(OC(=O)CCl)c(c1)Oc1ccc(cc1)C[C@@H]3N(C)CC2)N(C)CC4,2.7 µM,
COc1cc2c3cc1Oc1c(OC)c(OC)cc4c1[C@@H](Cc1ccc(OC(=O)c5ccccc5Cl)c(c1)Oc1ccc(cc1)C[C@@H]3N(C)CC2)N(C)CC4,0.6 µM,
COc1cc2c3cc1Oc1c(OC)c(OC)cc4c1[C@@H](Cc1ccc(OC(=O)c5cc([N+](=O)[O-])cc([N+](=O)[O-])c5)c(c1)Oc1ccc(cc1)C[C@@H]3N(C)CC2)N(C)CC4,3.75 µM,
COc1cc2c3cc1Oc1c(OC)c(OC)cc4c1[C@@H](Cc1ccc(OS(=O)(=O)c5ccccc5)c(c1)Oc1ccc(cc1)C[C@@H]3N(C)CC2)N(C)CC4,1.99 µM,
COc1cc2c3cc1Oc1c(OC)c(OC)cc4c1[C@@H](Cc1ccc(OC(=O)c5cccc(C(F)(F)F)c5)c(c1)Oc1ccc(cc1)C[C@@H]3N(C)CC2)N(C)CC4,0.89 µM,
